Laboratory results reported in ChEMBL document CHEMBL3621102, “Structure-activity study of quinazoline derivatives leading to the discovery of potent EGFR-T790M inhibitors” (Eur J Med Chem, 2015).
Active and inactive are the calls of the source. No cut-off for these calls is given here.

Legend:
Mus musculus [1] = test: Toxicity in human HCC827 cells xenografted BALB/c mouse assessed as induction of eye disease at 5 mg/kg po, qd for 12 days; type: organism-based; conditions: in vivo, 288 h
Outline: (§1)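 Athymic mice bearing subcutaneous right-flank xenografts (2 × 10⁶ cells, dosed at 100–300 mm³; n = 6 per group; vehicle controls). Health was observed daily and body weight measured on indicated days. Body weight change (%) = (Wt/W0 − 1) × 100 against predosing weight, given as group mean ± SEM.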

Mus musculus [2] = test: Toxicity in human A431 cells xenografted BALB/c mouse assessed as induction of eye diseases at 5 and 10 mg/kg po, qd for 18 days; type: organism-based, A-431; conditions: in vivo, 432 h; outline: as §1
[3] = Clearance in Sprague-Dawley rat at 1 mg/kg, iv incubated for 24 hrs by LC/MS/MS method; type: ADME, organism-based; conditions: in vivo
Outline: (§2)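 Male Sprague-Dawley rats (n = 3) dosed once at 1 mg/kg iv via tail vein, or once at 5 mg/kg by oral gavage, using the same formulation. Serial blood samples were taken over 24 h. Plasma levels were measured by LC/MS/MS (C18 column, 10 mM ammonium formate-0.1% formic acid water/methanol 10/90, ESI positive). Parameters were derived by noncompartmental analysis.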

NCI-H1975 [4] = test: Antiproliferative activity against human NCI-H1975 cells assessed as growth inhibition; type: functional
Outline: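 NCI-H1975 cells were grown in RPMI with 1 mM sodium pyruvate, 10% FBS and 1% penicillin-streptomycin, under humidified 5% CO₂ at 37 °C. Growth inhibition was read as GI₅₀.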

[5] = Mean residence time in Sprague-Dawley rat at 1 mg/kg, iv incubated for 24 hrs by LC/MS/MS method; type: ADME, organism-based; conditions: in vivo; outline: as §2
Mus musculus [6] = test: Toxicity in human A431 cells xenografted BALB/c mouse assessed as body weight loss at 5 and 10 mg/kg po, qd for 18 days; type: organism-based, A-431; conditions: in vivo, 432 h; outline: as §1
[7] = AUC (0 to infinity) in Sprague-Dawley rat at 1 mg/kg, iv by LC/MS/MS method; type: ADME, organism-based; set-up: dose 1 mg/kg, time infinity, route intravenous; conditions: in vivo; outline: as §2
NCI-H1975 [8] = test: Antitumor activity against human NCI-H1975 cells xenografted in BALB/c mouse assessed as tumor growth inhibition at 20 mg/kg po, qd for 21 days relative to control; type: functional
Outline: (§3)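 Athymic mice received 2 × 10⁶ tumour cells subcutaneously in the right flank. At 100–300 mm³ they were randomised to control and treatment groups (n = 6); controls received vehicle alone. Tumour volume = length × width²/2 and RTV = Vt/V0.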

Mus musculus [9] = test: Toxicity in human HCC827 cells xenografted BALB/c mouse assessed as induction of exfoliative skin disorders at 5 mg/kg po, qd for 12 days; type: organism-based; conditions: in vivo, 288 h; outline: as §1
A-431 [10] = test: Antitumor activity against human A431 cells xenografted in BALB/c mouse assessed as tumor growth inhibition at 10 mg/kg po, qd for 18 days; type: functional, organism-based; outline: as §3
Mus musculus [11] = test: Toxicity in NCI-H1975 xenografted BALB/c mouse assessed as body weight change at 20 mg/kg po, qd for 21 days; type: organism-based; conditions: in vivo, 504 h; outline: as §1
[12] = Elimination half-life in Sprague-Dawley rat at 1 mg/kg, iv incubated for 24 hrs by LC/MS/MS method; type: ADME, organism-based; conditions: in vivo, read-out: beta t1/2 (converted); outline: as §2
Mus musculus [13] = test: Toxicity in human A431 cells xenografted BALB/c mouse assessed as induction of exfoliative skin disorders at 5 and 10 mg/kg po, qd for 18 days; type: organism-based, A-431; conditions: in vivo, 432 h; outline: as §1
[14] = Apparent volume of distribution in Sprague-Dawley rat at 1 mg/kg, iv incubated for 24 hrs by LC/MS/MS method; type: ADME, organism-based; conditions: in vivo, read-out: Vd(app); outline: as §2
[15] = target: Epidermal growth factor receptor (Homo sapiens, UniProt P00533); test: Inhibition of EGFR (unknown origin) by ELISA method
Sequence of Epidermal growth factor receptor (P00533 whole entry): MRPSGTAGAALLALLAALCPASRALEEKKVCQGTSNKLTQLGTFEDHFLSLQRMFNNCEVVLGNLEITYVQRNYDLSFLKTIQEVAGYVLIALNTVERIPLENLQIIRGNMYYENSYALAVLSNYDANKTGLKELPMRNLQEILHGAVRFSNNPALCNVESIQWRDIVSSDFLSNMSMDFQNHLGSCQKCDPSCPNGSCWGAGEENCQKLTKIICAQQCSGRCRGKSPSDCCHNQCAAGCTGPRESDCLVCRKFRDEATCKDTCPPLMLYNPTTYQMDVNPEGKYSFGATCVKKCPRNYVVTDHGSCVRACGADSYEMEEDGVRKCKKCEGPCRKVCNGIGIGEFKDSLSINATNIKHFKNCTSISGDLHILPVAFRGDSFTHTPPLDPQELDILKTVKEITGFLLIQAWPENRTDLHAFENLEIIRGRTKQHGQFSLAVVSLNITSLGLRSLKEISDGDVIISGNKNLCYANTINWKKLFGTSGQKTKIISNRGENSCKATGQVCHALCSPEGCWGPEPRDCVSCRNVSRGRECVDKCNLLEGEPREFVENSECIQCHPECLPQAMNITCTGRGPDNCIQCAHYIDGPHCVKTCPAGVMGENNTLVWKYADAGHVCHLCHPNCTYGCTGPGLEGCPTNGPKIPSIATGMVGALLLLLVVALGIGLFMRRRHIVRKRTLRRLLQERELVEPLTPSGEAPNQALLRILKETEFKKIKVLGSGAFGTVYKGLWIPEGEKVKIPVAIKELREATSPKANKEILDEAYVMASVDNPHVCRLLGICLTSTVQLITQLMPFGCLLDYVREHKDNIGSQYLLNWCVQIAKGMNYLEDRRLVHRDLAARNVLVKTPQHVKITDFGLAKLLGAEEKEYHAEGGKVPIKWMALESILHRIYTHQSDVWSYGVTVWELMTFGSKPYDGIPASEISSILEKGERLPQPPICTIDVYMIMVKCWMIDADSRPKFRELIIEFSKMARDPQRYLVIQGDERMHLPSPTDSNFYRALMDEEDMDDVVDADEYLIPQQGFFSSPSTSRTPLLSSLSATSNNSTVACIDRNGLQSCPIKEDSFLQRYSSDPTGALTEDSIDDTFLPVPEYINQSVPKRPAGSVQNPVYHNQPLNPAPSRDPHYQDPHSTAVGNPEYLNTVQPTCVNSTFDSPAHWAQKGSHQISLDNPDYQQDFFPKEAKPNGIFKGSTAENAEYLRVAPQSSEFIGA

Mus musculus [16] = test: Toxicity in human HCC827 cells xenografted BALB/c mouse assessed as body weight loss at 5 mg/kg po, qd for 12 days; type: organism-based; conditions: in vivo, 288 h; outline: as §1
[17] = Bioavailability in Sprague-Dawley rat at 1 mg/kg, iv incubated for 24 hrs by LC/MS/MS method; type: ADME, organism-based; conditions: in vivo; outline: as §2
A-431 [18] = test: Antitumor activity against human A431 cells xenografted in BALB/c mouse assessed as tumor growth inhibition at 5 mg/kg po, qd for 18 days; type: functional, organism-based; outline: as §3
HCC827 = test: Antitumor activity against human HCC827 cells xenografted in BALB/c mouse assessed as tumor growth inhibition at 5 mg/kg po, qd for 12 days; type: functional, organism-based; outline: as §3
[19] = AUC (0 to 24 hrs) in Sprague-Dawley rat at 1 mg/kg, iv by LC/MS/MS method; type: ADME, organism-based; set-up: time < 24 hr, dose 1 mg/kg, route intravenous; conditions: in vivo; outline: as §2
Mus musculus [20] = test: Toxicity in human NCI-H1975 cells xenografted BALB/c mouse assessed as body weight changes at 20 mg/kg po, qd for 21 days relative to control; type: organism-based; conditions: in vivo, 504 h; outline: as §1
Mus musculus [21] = test: Toxicity in human NCI-H1975 cells xenografted BALB/c mouse assessed as mouse mortality at 30 mg/kg po, qd for 21 days measured on day 10 relative to control; type: organism-based; conditions: in vivo, 504 h
Outline: (§4)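 Athymic mice received 2 × 10⁶ NCI-H1975 cells subcutaneously in the right flank. When tumours reached 100–300 mm³, mice were randomised into control and treatment groups (n = 6 per group), and controls got vehicle alone. Health was checked daily, and body weight and tumour size were measured on set days during treatment.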

[22] = Toxicity in NCI-H1975 xenografted BALB/c mouse assessed as induction of mouse mortality at 20 mg/kg po, qd for 7 days; type: organism-based; conditions: in vivo; outline: as §4
Mus musculus [23] = test: Toxicity in NCI-H1975 xenografted BALB/c mouse assessed as body weight loss at 20 mg/kg po, qd for 21 days; type: organism-based; conditions: in vivo, 504 h; outline: as §1
Mus musculus [24] = test: Toxicity in NCI-H1975 xenografted BALB/c mouse assessed as induction of exfoliative skin disorder at 4 mg/kg po, qd for 21 days; type: organism-based; conditions: in vivo, 504 h; outline: as §1
[25] = Toxicity in NCI-H1975 xenografted BALB/c mouse assessed as induction of mouse mortality at 4 mg/kg po, qd for 9 days; type: organism-based; conditions: in vivo; outline: as §4
NCI-H1975 [26] = test: Antitumor activity against human NCI-H1975 cells xenografted in BALB/c mouse assessed as tumor growth inhibition at 4 mg/kg po, qd for 21 days; type: functional, organism-based; outline: as §3
Mus musculus [27] = test: Toxicity in NCI-H1975 xenografted BALB/c mouse assessed as induction of weakness at 4 mg/kg po, qd for 21 days; type: organism-based; conditions: in vivo, 504 h; outline: as §1
Mus musculus [28] = test: Toxicity in NCI-H1975 xenografted BALB/c mouse assessed as induction of eye disease at 4 mg/kg po, qd for 21 days; type: organism-based; conditions: in vivo, 504 h; outline: as §1
Mus musculus [29] = test: Toxicity in NCI-H1975 xenografted BALB/c mouse assessed as body weight loss at 4 mg/kg po, qd for 21 days; type: organism-based; conditions: in vivo, 504 h; outline: as §1
Mus musculus [30] = test: Toxicity in NCI-H1975 xenografted BALB/c mouse assessed as induction of lethargy at 4 mg/kg po, qd for 21 days; type: organism-based; conditions: in vivo, 504 h; outline: as §1

C#Cc1cccc(Nc2ncnc3cc(O[C@H]4CCOC4)c(NC(=O)/C=C/CNC4CC4)cc23)c1
Activity (Mus musculus [1]): Non-toxic | Activity (Mus musculus [2]): Non-toxic | clearance [3]: 50 mL/min/kg | GI50 (NCI-H1975 [4]): 16.1 nM | MRT [5]: 1.7 h | Activity (Mus musculus [6]): Non-toxic | AUC(0-inf) [7]: 480 ng·h/mL | TGI (NCI-H1975 [8]): Active | Activity (Mus musculus [9]): Non-toxic | TGI (A-431 [10]): Active | Activity (Mus musculus [11]): Non-toxic | half-life [12]: 2.3 h | Activity (Mus musculus [13]): Non-toxic | Vd [14]: 2.2 L/kg | IC50 [15]: 5.6 nM | Activity (Mus musculus [16]): Non-toxic | bioavailability [17]: 37.9% | TGI (A-431 [18]): inactive | TGI (HCC827): Active | AUC(0-t) at 24 h [19]: 471 ng·h/mL

CN(C)C/C=C/C(=O)Nc1cc2c(Nc3ccc(F)c(Cl)c3)ncnc2cc1O[C@H]1CCOC1.O=C(O)/C=C\C(=O)O.O=C(O)/C=C\C(=O)O [AFATINIB DIMALEATE]
inhibition in vivo at 20 mg/kg (NCI-H1975 [8]; 504 h, read-out: TGI): < 50% | Activity (Mus musculus [20]): Non-toxic | Activity (Mus musculus [21]): Toxic

C#Cc1cccc(Nc2ncnc3cc(OCC)c(NC(=O)/C=C/CN(C)C4CC4)cc23)c1
mortality at 168 h [22]: > 50% | GI50 (NCI-H1975 [4]): 41 nM | TGI (NCI-H1975 [8]): Active | IC50 [15]: 2.4 nM | Activity (Mus musculus [23]): Toxic

CCOc1cc2ncnc(Nc3ccc(F)c(Cl)c3)c2cc1NC(=O)/C=C/CNC1CC1
Activity (Mus musculus [24]): Toxic | mortality at 216 h [25]: > 50% | GI50 (NCI-H1975 [4]): 11.6 nM | TGI (NCI-H1975 [26]): Active | Activity (Mus musculus [27]): Toxic | Activity (Mus musculus [28]): Toxic | IC50 [15]: 0.9 nM | Activity (Mus musculus [29]): Toxic | Activity (Mus musculus [30]): Toxic
